Rows were chosen to be rich in hits. Some 1.2% of all compounds tested hit in one or more screens of this group.
Efflux pump mplx – antifungal efflux pump inhibition, Nile Red retention; AID 485275; S. cerevisiae Candida pump triplex; inhibition, % at 10 µM; 0.44% of 330,000 active;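 active = plate passing quality check with inhibition over a set limit, or well fluorescence over plate mean plus 4 SD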;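 also: Nile Red retained in pooled yeast measured as flow cytometry median fluorescence; 0% = buffer negative control and 100% = Enniatin B positive control; higher means more Nile Red kept so more efflux inhibition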
SR-BI uptake up – SR-BI HDL lipid transfer activation | activation, % at 12.5 µM | CHO ldlA[mSR-BI] cells, DiI-HDL uptake fluorescence, 3 h; 100 = double the neutral-control signal | AID 504775 | 0.096% of 320,000 active;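 active = mean replicate activation of at least 60% and every replicate at or above 60%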;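 also: 0% = median plate neutral-control signal and 100% = twice that signal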
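Material: SR-BI-overexpressing, LDLR-lacking CHO cells; schedule: compound exposure 3 h, 37 °C; reagent: DiI-labelled HDL at 10 µg/mL final; technique: bottom-read fluorescence, 550/595 nm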
FN deposit inh – fibronectin deposition inhibition; 0.086% of 350,000 active; AH1F fibroblasts, Alexa488-fibronectin deposition fluorescence, overnight; inhibition, % at 12.6 µM;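 active = mean inhibition across replicates of 30% or more, regardless of how many single replicates reach that level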;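 also: positive control wells lacked labelled fibronectin entirely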
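Assay system: AH1F fibroblast monolayer, labelled fibronectin deposition. Amount: 10000 cells per well. Also added: labelled fibronectin 24 nM. Compound: single-point pinned compound. Incubation: cell attachment 1 h, compound and FN exposure overnight. Detection: fluorescence after three HBSS washes, excitation 485 nm, emission 525 nm. Read-out: inhibition of fibronectin deposition signal.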
CaV13 FRET inh – Primary screen for inhibitors of IQ motif and Ca2+-dependent inactivation inhibitor domain binding in CACNA1D, Förster resonance energy transfer in living cells, … | 0.098% of 340,000 active | HEK cells, CFP/YFP FRET ICDI-IQ, plate reader, 10 min; percent FRET-ratio fall versus neutral wells | AID 743397 | inhibition, % at 12.3 µM;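 active = mean replicate inhibition of at least 30% and at least 1% of replicates passing that level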;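 also: 0% = median of the neutral control wells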
SR-BI DiI inh – mouse SR-BI HDL lipid transfer inhibition; AID 488896; 0.96% of 320,000 active; ldlA[mSR-BI] CHO cells, DiI-HDL uptake fluorescence, 3 h; Q61009; inhibition, % at 12.5 µM;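 active = mean replicate inhibition of at least 70% and a set share of replicates each scoring 70 or more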;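 also: 0% = median of neutral control wells and 100% = median of positive control wells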
Target sequence (Q61009 whole entry, looked up): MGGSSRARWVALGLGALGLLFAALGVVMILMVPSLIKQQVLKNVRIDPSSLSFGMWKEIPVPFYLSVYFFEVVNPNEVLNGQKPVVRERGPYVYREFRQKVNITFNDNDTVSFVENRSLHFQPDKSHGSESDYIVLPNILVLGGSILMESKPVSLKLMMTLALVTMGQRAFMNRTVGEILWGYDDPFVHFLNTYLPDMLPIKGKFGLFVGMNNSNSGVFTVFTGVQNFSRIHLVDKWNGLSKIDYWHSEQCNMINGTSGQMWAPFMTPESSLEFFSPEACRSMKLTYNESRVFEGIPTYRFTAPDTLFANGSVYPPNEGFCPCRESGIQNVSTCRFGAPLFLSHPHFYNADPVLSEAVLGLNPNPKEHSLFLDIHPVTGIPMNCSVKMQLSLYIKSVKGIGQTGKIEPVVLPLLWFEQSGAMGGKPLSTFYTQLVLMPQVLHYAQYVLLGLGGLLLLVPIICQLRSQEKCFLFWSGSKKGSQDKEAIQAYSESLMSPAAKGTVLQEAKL
The depositor's hits bear a star.

Cc1ccc2[nH]c(C)c(/C=N/Nc3nc4ccccc4s3)c2c1 was read as Efflux pump mplx -0.1, SR-BI uptake up -122.3, FN deposit inh 1.8, CaV13 FRET inh -5.3 and SR-BI DiI inh 122.3*.
For COc1cccc(C(=O)Oc2c(Br)cc(Br)cc2/C=N/NC(=O)c2cc(C)[nH]n2)c1 the results were Efflux pump mplx 0.4, SR-BI uptake up -102.9, CaV13 FRET inh -8.1 and SR-BI DiI inh 102.9*.
`O=C(N/N=C/c1ccco1)c1cccc(N2CCCC2=O)c1` gave Efflux pump mplx 0.0, SR-BI uptake up -6.4, FN deposit inh 6.5, CaV13 FRET inh -5.1 and SR-BI DiI inh 6.4.
Screening O=C1C(Cc2ccccc2)Nc2ncnc(N3CCCCC3)c2N1Cc1ccc(Cl)cc1 (configuration not stated) returned Efflux pump mplx 0.2, SR-BI uptake up 5.2 and SR-BI DiI inh -5.2.
O=[N+]([O-])c1cccc(-c2csc(N/N=C/c3cccc(O)c3)n2)c1 was read as Efflux pump mplx -0.3, SR-BI uptake up -101.4, FN deposit inh 1.8, CaV13 FRET inh 4.1 and SR-BI DiI inh 101.3*.
`Cn1cnc(S(=O)(=O)Nc2ccc(OC(F)(F)F)cc2)c1` gave Efflux pump mplx 0.0, SR-BI uptake up 11.0, FN deposit inh -8.1, CaV13 FRET inh active and SR-BI DiI inh -11.0.
Screening CCOC(=O)c1c(-c2cccc([N+](=O)[O-])c2)csc1N returned Efflux pump mplx 0.1, SR-BI uptake up -20.3, FN deposit inh 5.4, CaV13 FRET inh 0.7 and SR-BI DiI inh 20.3.
CCN1CCN(Cc2c(O)ccc3c2O/C(=C\C=C\c2ccccc2)C3=O)CC1 was read as Efflux pump mplx 0.2, SR-BI uptake up 6.5, FN deposit inh -3.3, CaV13 FRET inh -15.0 and SR-BI DiI inh -6.5.
For Cc1ccc(OCCC(=O)OCC(=O)c2c(N)n(CC(C)C)c(=O)n(C)c2=O)cc1 the results were Efflux pump mplx -0.1, SR-BI uptake up -9.4, FN deposit inh -10.1, CaV13 FRET inh -1.9 and SR-BI DiI inh 9.4.
For COc1ccccc1/C=N/NC(=O)c1[nH]c(C)c(C(=O)N/N=C/c2ccccc2OC)c1C the results were Efflux pump mplx -0.2, SR-BI uptake up -82.6, FN deposit inh 2.1, CaV13 FRET inh -2.6 and SR-BI DiI inh 82.6*.
Screening O=C(CC1Nc2ccccc2NC1=O)Nc1ccc2c(c1)OCO2 (configuration not stated) returned Efflux pump mplx 0.0, SR-BI uptake up -3.2, FN deposit inh 33.6*, CaV13 FRET inh 1.5 and SR-BI DiI inh 3.2.
Screening C[C@@H]1CN([C@@H](C)CO)C(=O)c2cc(NC(=O)c3ccncc3)ccc2O[C@H]1CN(C)C(=O)Nc1ccc(C(F)(F)F)cc1 returned FN deposit inh 4.4.
For O=C(/C=C/c1cccs1)NC(=S)NNC(=O)c1ccccc1O the results were Efflux pump mplx 0.0, SR-BI uptake up -101.1, FN deposit inh 18.7, CaV13 FRET inh -5.2 and SR-BI DiI inh 101.1*.
Screening COc1cc(OC)c(NC(=O)c2c(-c3ccccc3)noc2C)cc1Cl returned Efflux pump mplx 0.4, SR-BI uptake up -66.7, CaV13 FRET inh -7.7 and SR-BI DiI inh 66.7.
For COc1ccc(-c2nc(NC(=O)c3ccc(OCC(=O)N4CCOCC4)c(OC)c3)sc2C)cc1 the results were Efflux pump mplx -0.1, SR-BI uptake up -71.5, FN deposit inh -10.2, CaV13 FRET inh -2.6 and SR-BI DiI inh 71.5*.
CCOC(=O)c1csc(N)c1-c1ccc([N+](=O)[O-])cc1 was read as Efflux pump mplx 0.2, SR-BI uptake up 69.2*, FN deposit inh -3.2, CaV13 FRET inh -19.2 and SR-BI DiI inh -69.2.
For Nc1ccc(-c2nc(-c3ccccc3)nc3ccccc23)cc1 the results were Efflux pump mplx -0.1, SR-BI uptake up -71.5, FN deposit inh -0.4, CaV13 FRET inh -17.5 and SR-BI DiI inh 71.5*.
For CCCN1CCc2c(sc(NC(=O)C3CCN(S(=O)(=O)c4cccs4)CC3)c2C(N)=O)C1 the results were Efflux pump mplx 0.0, SR-BI uptake up 20.9, FN deposit inh 3.2, CaV13 FRET inh 33.8* and SR-BI DiI inh -20.9.
CCOC(=O)c1c(NC(=O)Cn2cnc([N+](=O)[O-])n2)sc2c1CCCC2 was read as Efflux pump mplx -0.3, SR-BI uptake up -41.9, FN deposit inh -0.5, CaV13 FRET inh -4.8 and SR-BI DiI inh 41.9.
`C[C@@H]1CN([C@H](C)CO)C(=O)c2cccc(NC(=O)Nc3ccc(F)cc3)c2O[C@@H]1CN(C)Cc1ccc(C(=O)Nc2ccccc2N)cc1` gave FN deposit inh -2.3.
